ChEMBL document CHEMBL5346944, “Development of a 2,4-Diaminothiazole Series for the Treatment of Human African Trypanosomiasis Highlights the Importance of Static-Cidal Screening of Analogues” (J Med Chem, 2023)
Calls of active or inactive are those of the source. The calls are words filed in the database; no cut-off is given here.

Columns and labels:
[1] = Antiproliferative activity against human MRC5 cells in presence of 5% Co2 incubated for 69 hrs followed by resazurin addition further incubated for 4 hrs; format: toxicity, cell-based
[2] = Metabolic stability in CD1 mouse liver microsomes assessed as intrinsic clearance by UPLC-MS/MS analysis; format: ADME
In short: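 Compound at 0.5 μM incubated with female CD1 mouse liver microsomes (0.5 mg mL-1, 50 mM potassium phosphate pH 7.4). Reaction started with excess NADPH. Aliquots taken at 0, 3, 6, 9, 15, 30 min and quenched in acetonitrile with internal standard, then analysed by UPLC-MS/MS.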

[3] = Kinetic aqueous solubility of the compound in DMSO by laser nephelometry; format: physicochemical; conditions: read-out: Kinetic_solubility
[4] = Metabolic stability in human liver microsomes assessed as intrinsic clearance by UPLC-MS/MS analysis; format: ADME
[5] = tested on: Trypanosoma brucei; assay: Antiparasitic activity against bloodstream-stage Trypanosoma brucei measured after 73 hrs by resazurin assay; format: functional, organism-based
[6] = Selectivity ratio of IC50 for inhibition of Trypanosoma brucei GSK3 to EC50 for antiparasitic activity against bloodstream-stage Trypanosoma brucei; format: toxicity
[7] = Free Cmax in Sprague-Dawley rat at 10 mg/kg, po by UPLC-MS/MS analysis; format: ADME, organism-based; conditions: in vivo
[8] = tested on: Trypanosoma brucei brucei; assay: Antiparasitic activity against Trypanosoma brucei brucei S427 injected in NMRI mouse assessed as cure by measuring reduction in parasitemia at 100 mg/kg, for 4 days by stage I efficacy study; conditions: time 4.0 day
[9] = tested on: Trypanosoma brucei brucei; assay: Antiparasitic activity against Trypanosoma brucei brucei S427 injected in Sprague-Dawley rat assessed as cure by measuring reduction in parasitemia at 100 mg/kg, po twice daily for 4 days by stage I efficacy study; format: functional, organism-based; conditions: time 4.0 day
[10] = AUC in Sprague-Dawley rat at 10 mg/kg, po by UPLC-MS/MS analysis; format: ADME, organism-based; set-up: dose 10 mg/kg, route po; conditions: in vivo
In short: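 Oral gavage at 10 mg kg-1 free base in 10% DMSO/40% PEG400/50% water, 5 mL kg-1, to female NMRI mice (n = 3) or Sprague-Dawley rats. Blood drawn at 5, 15, 30 min and 1, 2, 4, 6, 8 h, mixed with two volumes of water, measured by UPLC-MS/MS. Parameters taken from the mean blood concentration–time curve.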

[11] = Free Cmax in NMRI mouse at 50 mg/kg, ip by UPLC-MS/MS analysis; format: ADME, organism-based; conditions: in vivo
[12] = AUC in NMRI mouse at 50 mg/kg, ip by UPLC-MS/MS analysis; format: ADME, organism-based; set-up: dose 50 mg/kg, route ip; conditions: in vivo
[13] = Tmax in NMRI mouse at 50 mg/kg, ip by UPLC-MS/MS analysis; format: ADME, organism-based; conditions: in vivo
[14] = Cmax in NMRI mouse at 100 mg/kg, ip by UPLC-MS/MS analysis; format: ADME, organism-based; set-up: dose 100 mg/kg, route ip; conditions: in vivo
[15] = Free Cmax in NMRI mouse at 100 mg/kg, ip by UPLC-MS/MS analysis; format: ADME, organism-based; conditions: in vivo
[16] = Cmax in NMRI mouse at 50 mg/kg, ip by UPLC-MS/MS analysis; format: ADME, organism-based; set-up: dose 50 mg/kg, route ip; conditions: in vivo
[17] = tested on: Trypanosoma brucei; assay: Antiparasitic activity against bloodstream-form Trypanosoma brucei in presence of 5% Co2 incubated for 69 hrs followed by resazurin addition further incubated for 4 hrs; format: functional, organism-based
[18] = Selectivity index, ratio of EC50 for human MRC-5 cells to EC50 for bloodstream-form Trypanosoma brucei; format: toxicity; conditions: read-out: Selectivity Index

Row | CLH [2] [mL/min/g] | Compound | EC50 at 69 h [1] [µM] | other results
1 | 9.3 | CC(C)OCC(=O)c1sc(Nc2ccc(F)c(F)c2)nc1N | 50 | 
2 | 7.4 | CC(OCC(=O)c1sc(Nc2ccc(F)c(F)c2)nc1N)C(F)(F)F (stereo unspecified) | 50 | 
3 | 26 | Nc1nc(Nc2ccc(F)c(F)c2)sc1C(=O)CN1CCCC1C(F)(F)F (stereo unspecified) |  | 
4 | 0.5 | CC(C)C(=O)c1sc(NC2CCCCC2)nc1N |  | 
5 | 15 | O=C(c1cnc(NC2CCCCC2)s1)C1CCCCC1 |  | 
6 | 4.9 | Nc1nc(NC2CCCCC2)sc1C(=O)c1ccc(F)cc1 |  | 
7 | 9.7 | Nc1nc(NC2CCCCC2)sc1C(=O)c1ccccc1F | 2 | 
8 | 3.8 | COC(C)(C)C(=O)c1sc(NC2CCCCC2)nc1N |  | 
9 | 10.8 | CC(OCC(=O)c1sc(Nc2ccn(C)n2)nc1N)C(F)(F)F (stereo unspecified) |  | 
10 |  | CC(C)OCCC(=O)c1sc(Nc2ccc(F)c(F)c2)nc1N | 50 | 
11 | 9.3 | Nc1nc(Nc2ccc(F)c(F)c2)sc1C(=O)CN1CCC(F)(F)CC1 |  | 
12 |  | Nc1nc(Nc2ccc(F)c(F)c2)sc1C(=O)COC(CF)CF | 50 | 
13 | 8.9 | Nc1nc(NC2CCCCC2)sc1C(=O)C1CCCCC1 |  | 
14 | 4.1 | Nc1nc(NC2CCCCC2)sc1C(=O)c1ccncc1 |  | 
15 | 5.3 | CC(OCC(=O)c1sc(Nc2ccc(Cl)cc2)nc1N)C(F)(F)F (stereo unspecified) | 50 | solubility kinetic [3]: > 100 µg/mL
16 | 5.2 | CC1CCCN1CC(=O)c1sc(Nc2ccc(F)c(F)c2)nc1N (stereo unspecified) | 50 | 
17 | 5.9 | CC(C)CC(=O)c1sc(Nc2ccc(F)c(F)c2)nc1N |  | CLH [4]: 3.2 mL/min/g
18 | 4.6 | CC(C)(C)CC(=O)c1sc(Nc2ccc(F)c(F)c2)nc1N |  | 
19 | 12 | Nc1nc(NC2CCCCC2)sc1C(=O)c1ccc(F)c(F)c1 |  | 
20 | 3.6 | Nc1nc(NC2CCCCC2)sc1C(=O)c1cc(F)cc(F)c1 |  | 
21 | 1.8 | Nc1nc(NC2CCCC(O)C2)sc1C(=O)c1c(F)cccc1F (stereo unspecified) |  | 
22 | 8 | CC(C)CC(=O)c1sc(Nc2ccc(F)cc2)nc1N |  | 
23 | 2.2 | CC(C)(O)CC(=O)c1sc(Nc2ccc(F)c(F)c2)nc1N |  | fCmax [7]: 195 ng/mL; Activity [8]: inactive; Activity [9]: inactive; AUC [10]: 470 µg·h/mL; fCmax [11]: 2600 ng/mL; CLH [4]: < 0.5 mL/min/g; AUC [12]: 1900 µg·h/mL; Tmax [13]: 30 min; Cmax [14]: 36000 ng/mL; fCmax [15]: 5200 ng/mL; Cmax [16]: 18000 ng/mL
24 | 7.3 | Nc1nc(Nc2ccccc2)sc1C(=O)c1ccc(F)cc1 |  | 
25 |  | CC(C)(C)OCC(=O)c1sc(Nc2ccc(F)c(F)c2)nc1N | 50 | 

Row | CLH [2] [mL/min/g] | Compound | EC50 at 69 h [1] [µM] | other results
26 | 9 | Nc1nc(Nc2ccc(F)c(F)c2)sc1C(=O)COC1CCC1 | 50 | 
27 | 2.1 | Nc1nc(Nc2ccc(F)c(F)c2)sc1C(=O)CN1CCCC1 |  | 
28 | 8.1 | C[C@@H]1CN(CC(=O)c2sc(Nc3ccc(F)c(F)c3)nc2N)C[C@H](C)O1 | 50 | EC50 [17]: 0.05 µM; selectivity ratio [18]: 1000
29 |  | CC(OCC(=O)c1sc(Nc2cccc(OC(F)F)c2)nc1N)C(F)(F)F (stereo unspecified) | 50 | solubility kinetic [3]: > 100 µg/mL; EC50 [17]: 0.02 µM; selectivity ratio [18]: 2500
30 |  | CC(OCC(=O)c1sc(Nc2ccc(C(F)(F)F)nc2)nc1N)C(F)(F)F (stereo unspecified) | 50 | 
31 | 4.1 | Nc1nc(NC2CCCCC2)sc1C(=O)c1c(Cl)cccc1Cl |  | 
32 | 8.8 | Nc1nc(Nc2ccc(F)c(F)c2)sc1C(=O)CN1C[C@H]2CC[C@@H](C1)O2 | 50 | 
33 | 5 | CC(OCC(=O)c1sc(Nc2ccc3c(c2)OC(F)(F)O3)nc1N)C(F)(F)F (stereo unspecified) | 50 | solubility kinetic [3]: > 100 µg/mL
34 |  | CCOCC(=O)c1sc(Nc2ccc(F)c(F)c2)nc1N | 50 | 
35 | 6.1 | COC(C)(C)CC(=O)c1sc(Nc2ccc(F)c(F)c2)nc1N | 50 | 
36 | 33 | Nc1nc(Nc2ccc(F)c(F)c2)sc1C(=O)CN1CCCC(F)(F)C1 |  | 
37 | 2.9 | Nc1nc(NC2CCCCC2)sc1C(=O)c1ccc(OC(F)F)cc1 |  | CLH [4]: 0.8 mL/min/g; selectivity ratio [18]: 267
38 | 2.3 | CC(OCC(=O)c1sc(Nc2ccc(C(F)(F)F)cc2)nc1N)C(F)(F)F (stereo unspecified) |  | solubility kinetic [3]: > 100 µg/mL
39 | 4.7 | Nc1nc(Nc2ccc(F)c(F)c2)sc1C(=O)CN1CCOCC1 | 50 | selectivity ratio [18]: 2000
40 | 7.7 | Nc1nc(Nc2ccc(F)c(F)c2)sc1C(=O)CN1CCCCC1 |  | 
41 | 21 | Nc1nc(NC2CCCCC2)sc1C(=O)C1CCC1 |  | selectivity ratio [18]: 5
42 | 14 | Nc1nc(NC2CCCCC2)sc1C(=O)c1ccccc1C(F)(F)F |  | 
43 | 12 | Nc1nc(Nc2ccccc2)sc1C(=O)c1ccccc1 |  | CLH [4]: < 0.5 mL/min/g
44 | 5.2 | Nc1nc(Nc2ccc(F)c(F)c2)sc1C(=O)COC1CC(F)(F)C1(F)F (stereo unspecified) |  | 
45 | 1.2 | Nc1nc(Nc2ccc(F)c(F)c2)sc1C(=O)CCN1CCOCC1 |  | 
46 | 1.4 | Nc1nc(NC2CCCCC2)sc1C(=O)c1ccc(C(F)(F)F)cc1 |  | 
47 | 4.1 | Nc1nc(Nc2ccc(F)c(F)c2)sc1C(=O)CN1C[C@@H]2C[C@H]1CO2 | 50 | 
48 | 9 | COc1ccc(Nc2nc(N)c(C(=O)COC(C)C(F)(F)F)s2)cn1 (stereo unspecified) | 50 | solubility kinetic [3]: > 100 µg/mL
49 | 6.5 | Nc1nc(NC2CCCCC2)sc1C(=O)c1ccc(F)cc1F |  | 

Row | Compound | CLH [2] [mL/min/g] | EC50 at 69 h [1] [µM] | other results
50 | CC(C)(C)C(=O)c1sc(NC2CCCCC2)nc1N | 2.5 |  | EC50 [5]: 0.26 µM; Ratio IC50/EC50 [6]: 70
